Consider seven compounds from ChEMBL document CHEMBL1140863, “Synthesis and evaluation of novel chloropyridazine derivatives as potent human rhinovirus (HRV) capsid-binding inhibitors” (Bioorg Med Chem, 2009).

In brackets after ≈: the same amount, converted by molar mass. Bounds are passed on as bounds.

For data set [1], the system named is rhinovirus A2. The data set can be described thus: Antiviral activity against HRV2 in human KB cells assessed as cytopathic effect by visual assay. The class given is functional, organism-based. The conditions noted are these: Rhinovirus A. The procedure, abridged: (§1)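 Cell-culture cytopathic-effect assays run in parallel on strains HRV-2 and HRV-14, each read both visually and by neutral red uptake. Antiviral EC50 and cytotoxic CC50 are expressed in µg/ml.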
(In general: Protection from cytopathic effect is a common read-out in antiviral testing.)

Data set [2] can be described thus: Cytotoxicity against human KB cells by visual assay. The class given is cell-based. The procedure, abridged: as §1
Data set [3] has as its system rhinovirus A2. Briefly: Antiviral activity against HRV2 in human KB cells assessed as cytopathic effect by neutral red uptake assay. The class given is functional, organism-based. Particulars: Rhinovirus A. The procedure, abridged:
as §1

A short description of data set [4]: Cytotoxicity against human KB cells by neutral red uptake assay. The class given is cell-based. The procedure, abridged:
as §1

Data set [5] has as its system rhinovirus B14. Briefly: Antiviral activity against HRV14 in human KB cells assessed as cytopathic effect by visual assay. It is filed as functional, organism-based. The conditions noted are these: Rhinovirus B. Put shortly: as §1
A short description of data set [6]: Selectivity index, ratio of CC50 for human KB cells to EC50 for HRV14 by visual assay. The procedure, abridged:
(§2)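 Cell-culture cytopathic-effect (CPE) assays against HRV-2 and HRV-14. Antiviral EC50 and cytotoxic CC50 were each taken in µg/ml, with inhibition read either visually or by neutral red uptake. SI = CC50/EC50 for each read-out. Where viral CPE could not be told apart from drug cytotoxicity, this was flagged in a footnote.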

For data set [7], the system named is rhinovirus B14. Briefly: Antiviral activity against HRV14 in human KB cells assessed as cytopathic effect by neutral red uptake assay. The class given is functional, organism-based. The conditions noted are these: Rhinovirus B. Put shortly:
as §1

Data set [8] in a line: Selectivity index, ratio of CC50 for human KB cells to EC50 for HRV14 by neutral red uptake assay. The procedure, abridged: as §2
Data set [9] is described as follows: Selectivity index, ratio of CC50 for human KB cells to EC50 for HRV2 by visual assay. The procedure, abridged:
as §2

Data set [10] in a line: Selectivity index, ratio of CC50 for human KB cells to EC50 for HRV2 by neutral red uptake assay. The procedure, abridged: as §2

Broadly, the EC50 is the concentration at which the effect is half-maximal. The term CC50 denotes the concentration that lowers cell viability or growth by half. Higher therefore signals better tolerance by the cells. As to `CCOc1ccc(OCCN2CCN(c3cc(Cl)nnc3Cl)CC2)cc1`, the concentration for a half-maximal effect (EC50) in data set [1] was > 35 µg/mL; in data set [3] it was > 12 µg/mL; in [5], 0.036 µg/mL (≈ 0.0906 µM); in data set [7] it was < 0.032 µg/mL. In addition, the 50% cytotoxic concentration (CC50) in data set [2] came to 35 µg/mL (≈ 88.1 µM); in data set [4], 12 µg/mL (≈ 30.2 µM). The “Ratio CC50/EC50” value is reported as 972 in [6] and >370 in data set [8].
With `CCOC(=O)c1ccc(OCCC2CCN(c3ccc(C)nn3)CC2)cc1` [PIRODAVIR], the EC50 is < 0.0032 µg/mL in data set [1], < 0.0032 µg/mL in [3], 0.081 µg/mL (≈ 0.219 µM) in data set [5] and 0.01 µg/mL (≈ 0.0271 µM) in data set [7]. Besides, the CC50 in data set [2] and in data set [4] was > 10 µg/mL each time. Moreover, the “Ratio CC50/EC50” value in data set [9] was >3125; in [10] it was >3125; in [6] it was >123; in [8] it was >1000.
`CCOC(=O)c1ccc(OCCC2CCN(c3ccnnc3Cl)CC2)nc1`: the EC50 in [1], in [3], in data set [5] and in [7] was < 0.032 µg/mL in each case. The CC50 in data set [2] and in [4] was > 100 µg/mL each time. Besides, the “Ratio CC50/EC50” value in [9], in [10], in data set [6] and in [8] was >3125 in each case.
In the case of `O=Cc1ccc(OCCN2CCN(c3cc(Cl)nnc3Cl)CC2)cc1`, the EC50 in data set [1] is > 56 µg/mL; in [3] it was 46 µg/mL (≈ 121 µM); in [5] it was 43 µg/mL (≈ 113 µM); in [7], > 43 µg/mL. Besides, the CC50 was 56 µg/mL (≈ 147 µM) in data set [2] and 43 µg/mL (≈ 113 µM) in [4]. Besides, the “Ratio CC50/EC50” value is given as 1.1 in [10] and >2 in data set [6].
`CCCCc1ccc(OCCN2CCN(c3cc(Cl)nnc3Cl)CC2)cc1`: the EC50 in data set [1] was 5.7 µg/mL (≈ 13.9 µM); in data set [3] it was > 1.9 µg/mL; in data set [5] it was 0.15 µg/mL (≈ 0.366 µM); in data set [7], 0.55 µg/mL (≈ 1.34 µM). In addition, the figures for the cytotoxic concentration (CC50) in [2] and in data set [4] were 10 µg/mL (≈ 24.4 µM) and 1.9 µg/mL (≈ 4.64 µM), respectively. The “Ratio CC50/EC50” value in [9] is 1.8; in data set [6] it was 120; in [8], 3.5.
Turning to `COC(=O)c1ccc(OCCC2CCN(c3cc(Cl)nnc3Cl)CC2)cc1`, the EC50 in data set [1] was 0.31 µg/mL (≈ 0.756 µM); in data set [3] it was 0.1 µg/mL (≈ 0.244 µM); in data set [5], 7.1 µg/mL (≈ 17.3 µM); in data set [7] it was > 4.7 µg/mL. The CC50 in [2] worked out at 30 µg/mL (≈ 73.1 µM); in data set [4], 4.7 µg/mL (≈ 11.5 µM). Moreover, the “Ratio CC50/EC50” value in data set [9] stood at 97; in data set [10] it was 58; in data set [6] it was 8.
Turning to `Clc1cc(N2CCN(CCOc3ccc(-n4cnnc4)cc3)CC2)c(Cl)nn1`, the EC50 in [1] was > 100 µg/mL; in data set [3] it was > 42 µg/mL; in data set [5] it was 12 µg/mL (≈ 28.6 µM); in [7] it was 15 µg/mL (≈ 35.7 µM). Also, the CC50 in data set [2] is 35 µg/mL (≈ 83.3 µM); in data set [4], 39 µg/mL (≈ 92.8 µM). Besides, the “Ratio CC50/EC50” value in data set [6] came to 3; in data set [8], 2.5.
